This is a sample that favours compounds with a hit; in the whole collection about 2.3% have one here.
CSN deneddyl inh = inhibitors of human CSN-mediated cullin deneddylation. Q92905. Purified CSN, SCF-Nedd8-OG deneddylation, fluorescence polarization. inhibition, % at 12.5 µM. 360,000 tested, 0.38% active. AID 651999;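 active = pattern-corrected inhibition above about 35%, with an unprinted fluorescence ratio check between 0.5 and 1.5, limit read from the data, passing the limit was not always enough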;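 also: 0% = enzyme with substrate and 100% = substrate without enzyme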
Target sequence (Q92905 whole entry, looked up, one chain of several): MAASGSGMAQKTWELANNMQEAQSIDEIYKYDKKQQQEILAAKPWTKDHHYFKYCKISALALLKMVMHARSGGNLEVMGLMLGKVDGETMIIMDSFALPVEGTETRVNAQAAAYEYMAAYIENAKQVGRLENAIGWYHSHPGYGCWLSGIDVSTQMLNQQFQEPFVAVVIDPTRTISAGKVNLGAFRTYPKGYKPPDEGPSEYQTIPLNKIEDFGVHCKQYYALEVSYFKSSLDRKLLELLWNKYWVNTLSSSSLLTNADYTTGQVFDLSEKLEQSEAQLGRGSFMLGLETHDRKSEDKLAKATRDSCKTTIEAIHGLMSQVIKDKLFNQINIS
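test system = HEK293T-derived human Csn5 enzyme | amount = 0.24 nM Csn5 enzyme, final concentration | medium = Tris/NaCl/DTT buffer, pH 7.5 | schedule = 90 min reaction at room temperature | signal = FP | evaluation = inhibition of Csn5 cleavage, % | compound dosing = single dose of 12.5 µM compound with 0.25% DMSO | probe or stimulus = 10 nM SCFSkp2-Nedd8OG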
HNF4A DNA FP = change in binding of human HNF4 alpha to DNA. HNF4a-FITC DNA binding, fluorescence polarization, 1 h. 360,000 tested, 0.3% active. P41235. activity change, % at 10 µM. AID 1224865; in the data active = activity change above about 30%, passing the limit was not always enough
Myeloid diff MLP = myeloid differentiation induction; ER-HoxA9 myeloid progenitors, lysozyme-GFP differentiation, flow cytometry; calls only at 10 µM; 360,000 tested, 1% active;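 active = normalized GFP-positive differentiation at or above the plate's own cutoff, the solvent-only control mean plus 3 SD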;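 also: cells exposed to compound for four days before flow analysis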
TPT1 inh = inhibitors of Candida albicans tRNA 2'-phosphotransferase TPT1. recombinant caTPT1, FP RNA substrate dephosphorylation. inhibition, % at 5 µM. 300,000 tested, 0.81% active;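 active = inhibition above the mean of all tested compounds plus 3 SD, set per screening campaign, cut at about 24% in these data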;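 also: plate controls were DMSO alone for no effect and ferristatin control at 100 nM for full effect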
Rpn11 block = blocks the human proteasome subunit Rpn11 | human 26S proteasome, Ub4-pepOG fluorescence polarization; 20S core pre-blocked with epoxomicin | O00487 | 360,000 tested, 0.59% active | inhibition, % at 20 µM;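 active = inhibition at 20 µM, scaled to each plate's controls, above about 33%, limit read from the data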
Starred values were filed as active, the others as inactive; ! = not active in a repeat.

How did COc1cc(OC)cc(C(=O)NC(C(=O)Nc2ccc3nc(C)sc3c2)C(C)C)c1 (stereo unspecified) do in these assays?
CSN deneddyl inh: -1; HNF4A DNA FP: 3; Myeloid diff MLP: inactive; Rpn11 block: 8

Results for CC(=O)Oc1ccc(C(=O)[C@H]2[C@H]3C(=O)N(c4ccc(C)cc4)C(=O)[C@H]3[C@@H]3C=CC=NN32)cc1 ?
CSN deneddyl inh: 11; HNF4A DNA FP: 16; Myeloid diff MLP: active; TPT1 inh: 8; Rpn11 block: 23

What do the screens show for `CCCN1CCc2c(sc(NC(=O)c3ccc(S(=O)(=O)N4CCN(C(=O)OCC)CC4)cc3)c2C(N)=O)C1`?
CSN deneddyl inh: 52*; HNF4A DNA FP: 92*; Myeloid diff MLP: active; TPT1 inh: 156*

What do the screens show for `O=C(NCCC1=CCCCC1)C1CCC(CNc2c(N3CCCC3)c(=O)c2=O)CC1` (stereo unspecified)?
CSN deneddyl inh: 4; HNF4A DNA FP: 29*; Myeloid diff MLP: inactive; TPT1 inh: 2; Rpn11 block: 4

Results for CC(C)CCNC(=O)C(CC(C)C)N(Cc1ccc2c(c1)OCO2)C(=O)c1snc(C(N)=O)c1N (stereo unspecified) ?
CSN deneddyl inh: 0; HNF4A DNA FP: 1; Myeloid diff MLP: inactive; TPT1 inh: -4; Rpn11 block: 2

What do the screens show for `COC(=O)c1ccccc1-c1ccc(/C=N/NC(=O)c2cc3ccccc3o2)o1`?
CSN deneddyl inh: -4; HNF4A DNA FP: 1; Myeloid diff MLP: inactive; TPT1 inh: -2; Rpn11 block: -2

Results for Cc1nn(Cc2cccc(C(=O)Nc3ccn(Cc4ccccc4)n3)c2)c(C)c1[N+](=O)[O-] ?
CSN deneddyl inh: 3; HNF4A DNA FP: -2; Myeloid diff MLP: active; TPT1 inh: 3; Rpn11 block: -11

What do the screens show for `COc1ccc(N(C(=O)c2ccncc2)S(=O)(=O)c2ccc(F)cc2)cc1`?
CSN deneddyl inh: 85*; HNF4A DNA FP: 7; Myeloid diff MLP: inactive; TPT1 inh: -3; Rpn11 block: -2

Results for C[C@H](NC(=O)C1CCN(C(=O)[C@@H]2CCCN2C(=O)OC(C)(C)C)CC1)C(=O)NCc1ccc(F)cc1 ?
CSN deneddyl inh: -1; HNF4A DNA FP: 0; Myeloid diff MLP: inactive; Rpn11 block: 5

Results for CCOC(=O)c1ccc(N=c2sc(C(=O)OC)cc(=O)n2CCCN2CCOCC2)cc1 ?
CSN deneddyl inh: 3; HNF4A DNA FP: -2; Myeloid diff MLP: active!; TPT1 inh: 1; Rpn11 block: 7

Results for COc1ccc(N2CCN(C(=O)COC(=O)CNC(=O)c3cccc(OC(F)F)c3)CC2)cc1 ?
CSN deneddyl inh: 1; HNF4A DNA FP: 5; Myeloid diff MLP: inactive; Rpn11 block: -4

How did O=C(c1ccc(N2CN(C(=O)c3ccco3)c3nc4ccccc4nc32)cc1)N1CCOCC1 do in these assays?
CSN deneddyl inh: -2; HNF4A DNA FP: -2; Myeloid diff MLP: active; TPT1 inh: -4; Rpn11 block: 0

Results for COc1ccccc1Cn1c(=S)[nH]c2cc(C(=O)N3CCC(C(N)=O)CC3)ccc2c1=O ?
CSN deneddyl inh: 90; HNF4A DNA FP: 0; Myeloid diff MLP: active; TPT1 inh: 0; Rpn11 block: -4

How did COc1ccc2noc3c2c1C(=O)c1ccccc1-3 do in these assays?
CSN deneddyl inh: -79; HNF4A DNA FP: -105; Myeloid diff MLP: active; TPT1 inh: -32; Rpn11 block: -222

What do the screens show for `O=C(N/N=C/C(Br)=C/c1ccccc1)c1cc(-c2ccco2)[nH]n1`?
CSN deneddyl inh: 34; HNF4A DNA FP: -1; Myeloid diff MLP: active; TPT1 inh: 3; Rpn11 block: 17

Results for O=C1COc2ccc(S(=O)(=O)NCCc3ccccc3)cc2N1 ?
CSN deneddyl inh: 1; HNF4A DNA FP: 6; Myeloid diff MLP: active; TPT1 inh: 2; Rpn11 block: -4

How did O=C1COc2ccc(C(=O)COC(=O)c3ccc(Cl)cc3[N+](=O)[O-])cc2N1 do in these assays?
CSN deneddyl inh: 77*; HNF4A DNA FP: 1; Myeloid diff MLP: inactive; TPT1 inh: -2; Rpn11 block: -5

How did CC(/C=C/c1ccc(N(C)C)cc1)=N\N=C1\NC(=O)CC(C(=O)Nc2ccccc2)S1 (stereo unspecified) do in these assays?
CSN deneddyl inh: 6; HNF4A DNA FP: 34*; Myeloid diff MLP: inactive; TPT1 inh: 19

How did CC(=O)Cc1nsc(NC(=O)c2ccc(-c3ccc(Cl)cc3Cl)o2)n1 do in these assays?
CSN deneddyl inh: 0; HNF4A DNA FP: 3; Myeloid diff MLP: inactive; TPT1 inh: -6; Rpn11 block: -1
